Data from ChEMBL document CHEMBL2021818, “Novel desosamine-modified 14- and 15-membered macrolides without antibacterial activity” (2012).
≈ marks a conversion by molar mass, not a printed value.

Assays:
Type in all cases: functional
Staphylococcus aureus = experiment: Antibacterial activity against Staphylococcus aureus ATCC 13709 after 24 hrs at 37 degC by CLSI protocol based microdilution method; settings: ATCC 13709, 24 h
Outline: (§1)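 Macrolide-susceptible strains, broth microdilution MIC per CLSI. Media: Mueller–Hinton broth (MHB) for S. aureus and M. catarrhalis, MHB plus 5% horse serum for streptococci, Haemophilus test medium for H. influenzae. Compounds dissolved in DMF (5 mg/mL stock) and serially twofold diluted in medium over 64 to 0.125 µg/mL. MIC read after 24 h incubation at 37 °C.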

Streptococcus pneumoniae = experiment: Antibacterial activity against Streptococcus pneumoniae ATCC […] after 24 hrs at 37 degC by CLSI protocol based microdilution method; outline: as §1
Streptococcus pyogenes = experiment: Antibacterial activity against Streptococcus pyogenes ATCC 700294 after 24 hrs at 37 degC by CLSI protocol based microdilution method; settings: ATCC 700294, 24 h; outline: as §1
Moraxella catarrhalis = experiment: Antibacterial activity against Moraxella catarrhalis ATCC 23246 after 24 hrs at 37 degC by CLSI protocol based microdilution method; settings: ATCC 23246, 24 h; outline: as §1
Haemophilus influenzae = experiment: Antibacterial activity against Haemophilus influenzae ATCC 49247 after 24 hrs at 37 degC by CLSI protocol based microdilution method; settings: ATCC 49247, 24 h; outline: as §1

For CC[C@H]1OC(=O)[C@H](C)[C@@H](O[C@H]2C[C@@](C)(OC)[C@@H](O)[C@H](C)O2)[C@H](C)[C@@H](O[C@@H]2O[C@H](C)C[C@H](N(C)C)[C@H]2O)[C@](C)(OC)C[C@@H](C)C(=O)[C@H](C)[C@@H](O)[C@]1(C)O [CLARITHROMYCIN], the MIC (Staphylococcus aureus) was 0.25 µg/mL (≈ 0.334 µM), the MIC (Streptococcus pneumoniae) was < 0.125 µg/mL and the MIC (Streptococcus pyogenes) was < 0.125 µg/mL. For the same compound, the MIC (Moraxella catarrhalis) was < 0.125 µg/mL and the MIC (Haemophilus influenzae) was 8 µg/mL (≈ 10.7 µM).
